Reference: ChEMBL document CHEMBL4007497, “Development of Potent and Selective Antagonists for the UTP-Activated P2Y4 Receptor” (J Med Chem, 2017)
Several values for one entry are separate records, joined by “and”; a condition that tells them apart may be missing. Identical values can stand only once.

target: T1, P2Y purinoceptor 4 (Homo sapiens, UniProt P51582); assay: Antagonist activity at human P2Y4 receptor transfected in human 1321N1 cells assessed as inhibition of UTP-activated intracellular calcium mobilization at 30 uM preincubated for 30 mins followed by UTP addition by fluo-4-dye based fluorescence assay; type: functional, cell-based
T1 sequence (P51582 whole entry): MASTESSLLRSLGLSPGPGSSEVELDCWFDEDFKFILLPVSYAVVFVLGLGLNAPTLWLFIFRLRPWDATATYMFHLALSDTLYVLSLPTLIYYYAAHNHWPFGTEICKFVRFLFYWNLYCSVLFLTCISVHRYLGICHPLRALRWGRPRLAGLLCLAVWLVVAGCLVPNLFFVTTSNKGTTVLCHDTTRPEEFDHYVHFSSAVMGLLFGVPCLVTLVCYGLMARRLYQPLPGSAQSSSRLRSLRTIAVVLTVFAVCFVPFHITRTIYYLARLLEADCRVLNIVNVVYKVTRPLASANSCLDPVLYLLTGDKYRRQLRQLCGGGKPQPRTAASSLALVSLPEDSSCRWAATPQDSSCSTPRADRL

Row | SMILES | inhibition [%]
1 | Cc1cc(Nc2cccc(F)c2)c2c(c1N)C(=O)c1ccccc1C2=O | -4
2 | Nc1c(S(=O)(=O)O)cc(Nc2ccc(C(=O)O)cc2)c2c1C(=O)c1ccccc1C2=O | 57
3 | Nc1c(S(=O)(=O)O)cc(Nc2ccc([N+](=O)[O-])cc2C(=O)O)c2c1C(=O)c1ccccc1C2=O | 30
4 | COc1cccc(Nc2cc(C)c(N)c3c2C(=O)c2ccccc2C3=O)c1 | 38
5 | Nc1c(S(=O)(=O)O)cc(Nc2ccc(Br)cc2C(=O)O)c2c1C(=O)c1ccccc1C2=O | 30
6 | COc1cccc(Nc2cc(S(=O)(=O)O)c(N)c3c2C(=O)c2ccccc2C3=O)c1 [listing 1 of 3 here] | 77

target: P2Y purinoceptor 1 (Homo sapiens, UniProt P47900); assay: Antagonist activity at human P2Y1 receptor transfected in human 1321N1 cells assessed as inhibition of ADP-activated intracellular calcium mobilization preincubated for 30 mins followed by ADP addition by fluo-4-dye based fluorescence assay; type: functional, cell-based
Sequence (P47900 whole entry): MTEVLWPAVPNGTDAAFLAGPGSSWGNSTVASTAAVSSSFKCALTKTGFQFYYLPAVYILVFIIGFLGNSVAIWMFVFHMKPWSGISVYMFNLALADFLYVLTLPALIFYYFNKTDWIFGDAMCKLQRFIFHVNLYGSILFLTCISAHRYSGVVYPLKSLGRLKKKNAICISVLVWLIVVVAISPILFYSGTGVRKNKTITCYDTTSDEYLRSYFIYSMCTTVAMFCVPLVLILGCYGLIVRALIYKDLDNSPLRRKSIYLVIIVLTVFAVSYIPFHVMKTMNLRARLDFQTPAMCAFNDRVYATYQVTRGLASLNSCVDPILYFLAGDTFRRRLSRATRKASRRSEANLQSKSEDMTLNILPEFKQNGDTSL
How it was run: (§1)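 1321N1 astrocytoma cells stably expressing the human P2Y subtype, grown in DMEM with 10 % FCS and 200 μg/mL G418 at 37 °C. Plated 50,000 cells/well about 24 h before testing. Cells loaded with fluo-4 AM for 1 h, then placed in HBSS and preincubated 30 min with compound. Agonist was injected at about EC80: ADP 500 nM (P2Y1), UTP 500 nM (P2Y2, P2Y4), UDP 750 nM (P2Y6). Fluorescence read at ex 488/em 525 nm. At least three independent experiments in duplicate. IC50 obtained by nonlinear regression.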

Row | SMILES | IC50 [µM]
7 | Cc1ccc(Sc2ccc(Nc3cc(S(=O)(=O)O)c(N)c4c3C(=O)c3ccccc3C4=O)cc2)cc1C | 4.55
8 | Nc1c(S(=O)(=O)O)cc(Nc2ccccc2)c2c1C(=O)c1ccccc1C2=O [ACID BLUE 25] | 17.6
9 | Cc1cc(Nc2cc(S(=O)(=O)O)c(N)c3c2C(=O)c2ccccc2C3=O)ccc1O | 7.65
10 | Cc1ccc(C)c(Sc2ccc(Nc3cc(S(=O)(=O)O)c(N)c4c3C(=O)c3ccccc3C4=O)cc2)c1 | 2.72

target: P2Y purinoceptor 2 (Homo sapiens, UniProt P41231); assay: Antagonist activity at human P2Y2 receptor transfected in human 1321N1 cells assessed as inhibition of UTP-activated intracellular calcium mobilization preincubated for 30 mins followed by UTP addition by fluo-4-dye based fluorescence assay; type: functional, cell-based; how it was run: as §1
Sequence (P41231 whole entry): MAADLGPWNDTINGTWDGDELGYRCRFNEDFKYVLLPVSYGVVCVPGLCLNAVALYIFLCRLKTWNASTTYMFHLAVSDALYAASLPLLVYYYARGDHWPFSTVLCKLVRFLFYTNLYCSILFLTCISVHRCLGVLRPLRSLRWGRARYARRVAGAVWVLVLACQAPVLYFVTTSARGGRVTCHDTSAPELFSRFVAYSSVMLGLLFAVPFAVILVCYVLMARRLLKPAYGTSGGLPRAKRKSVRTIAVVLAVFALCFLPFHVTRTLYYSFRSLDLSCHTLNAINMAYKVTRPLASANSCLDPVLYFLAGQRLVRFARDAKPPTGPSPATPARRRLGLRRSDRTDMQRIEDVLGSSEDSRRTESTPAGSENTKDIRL

Row | SMILES | IC50 [µM]
11 | Cc1ccc(Sc2ccc(Nc3cc(S(=O)(=O)O)c(N)c4c3C(=O)c3ccccc3C4=O)cc2)cc1C | 10.2
12 | Nc1c(S(=O)(=O)O)cc(Nc2ccccc2)c2c1C(=O)c1ccccc1C2=O [ACID BLUE 25] | 17.1
13 | Cc1cc(Nc2cc(S(=O)(=O)O)c(N)c3c2C(=O)c2ccccc2C3=O)ccc1O | 16.4
14 | Cc1ccc(C)c(Sc2ccc(Nc3cc(S(=O)(=O)O)c(N)c4c3C(=O)c3ccccc3C4=O)cc2)c1 | 6.52

target: T1, P2Y purinoceptor 4; assay: Antagonist activity at human P2Y4 receptor transfected in human 1321N1 cells assessed as inhibition of UTP-activated intracellular calcium mobilization at 100 uM preincubated for 30 mins followed by UTP addition by fluo-4-dye based fluorescence assay; type: functional, cell-based

Row | SMILES | inhibition
15 | Nc1c(S(=O)(=O)O)cc(Nc2ccc(F)cc2C(=O)O)c2c1C(=O)c1ccccc1C2=O [listing 1 of 3 here] | 17% and 25%
16 | Nc1c(S(=O)(=O)O)cc(Nc2ccc(Cl)cc2C(=O)O)c2c1C(=O)c1ccccc1C2=O | 31%
17 | Nc1c(S(=O)(=O)O)cc(Nc2cc(F)ccc2C(=O)O)c2c1C(=O)c1ccccc1C2=O | 33%

target: P2Y purinoceptor 12 (Homo sapiens, UniProt Q9H244); assay: Antagonist activity at human P2Y12 receptor expressed in CHO cells assessed as inhibition of 2-MeSADP-induced beta-arrestin translocation preincubated for 30 mins followed by 2-MeSADP addition measured after 90 mins by luminescence-based topcount method; type: cell-based
Sequence (Q9H244 whole entry): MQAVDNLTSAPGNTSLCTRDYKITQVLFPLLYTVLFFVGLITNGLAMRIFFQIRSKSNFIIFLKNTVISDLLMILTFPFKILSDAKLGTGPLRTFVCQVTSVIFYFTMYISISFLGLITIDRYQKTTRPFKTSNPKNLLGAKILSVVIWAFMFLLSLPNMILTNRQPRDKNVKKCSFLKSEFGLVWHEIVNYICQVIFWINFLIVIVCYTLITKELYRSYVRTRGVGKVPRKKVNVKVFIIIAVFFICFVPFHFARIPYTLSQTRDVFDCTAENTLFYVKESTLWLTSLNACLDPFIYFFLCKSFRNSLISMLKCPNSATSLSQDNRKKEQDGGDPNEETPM

Row | SMILES | IC50 [µM]
18 | Cc1ccc(Sc2ccc(Nc3cc(S(=O)(=O)O)c(N)c4c3C(=O)c3ccccc3C4=O)cc2)cc1C | 2.34
19 | Nc1c(S(=O)(=O)O)cc(Nc2ccccc2)c2c1C(=O)c1ccccc1C2=O [ACID BLUE 25] | 3.12
20 | Cc1cc(Nc2cc(S(=O)(=O)O)c(N)c3c2C(=O)c2ccccc2C3=O)ccc1O | 0.0604
21 | Cc1ccc(C)c(Sc2ccc(Nc3cc(S(=O)(=O)O)c(N)c4c3C(=O)c3ccccc3C4=O)cc2)c1 | 2.96

target: P2Y purinoceptor 6 (Homo sapiens, UniProt Q15077); assay: Antagonist activity at human P2Y6 receptor transfected in human 1321N1 cells assessed as inhibition of UDP-activated intracellular calcium mobilization preincubated for 30 mins followed by UDP addition by fluo-4-dye based fluorescence assay; type: functional, cell-based; how it was run: as §1
Sequence (Q15077 whole entry): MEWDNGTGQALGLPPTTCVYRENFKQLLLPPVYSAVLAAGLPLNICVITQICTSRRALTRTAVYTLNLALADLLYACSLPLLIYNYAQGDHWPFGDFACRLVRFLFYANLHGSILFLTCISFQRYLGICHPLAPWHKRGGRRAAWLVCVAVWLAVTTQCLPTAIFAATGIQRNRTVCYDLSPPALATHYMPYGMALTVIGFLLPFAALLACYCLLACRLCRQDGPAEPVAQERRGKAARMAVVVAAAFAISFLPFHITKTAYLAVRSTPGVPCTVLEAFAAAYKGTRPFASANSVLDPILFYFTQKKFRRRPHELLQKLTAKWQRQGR

Row | SMILES | IC50 [µM]
22 | Cc1ccc(Sc2ccc(Nc3cc(S(=O)(=O)O)c(N)c4c3C(=O)c3ccccc3C4=O)cc2)cc1C | 4.36
23 | Nc1c(S(=O)(=O)O)cc(Nc2ccccc2)c2c1C(=O)c1ccccc1C2=O [ACID BLUE 25] | 2.79
24 | Cc1cc(Nc2cc(S(=O)(=O)O)c(N)c3c2C(=O)c2ccccc2C3=O)ccc1O | 4.75
25 | Cc1ccc(C)c(Sc2ccc(Nc3cc(S(=O)(=O)O)c(N)c4c3C(=O)c3ccccc3C4=O)cc2)c1 | 2.67

target: T1, P2Y purinoceptor 4; assay: Antagonist activity at human P2Y4 receptor transfected in human 1321N1 cells assessed as inhibition of UTP-activated intracellular calcium mobilization preincubated for 30 mins followed by UTP addition by fluo-4-dye based fluorescence assay; type: functional, cell-based; how it was run: as §1

Row | SMILES | IC50 [µM]
26 | Cc1cc(Nc2cc(S(=O)(=O)O)c(N)c3c2C(=O)c2ccccc2C3=O)ccc1Cl | 1.65
27 | Nc1c(S(=O)(=O)O)cc(Nc2ccc(O)cc2)c2c1C(=O)c1ccccc1C2=O | 3.16
28 | Cc1ccc(Sc2ccc(Nc3cc(S(=O)(=O)O)c(N)c4c3C(=O)c3ccccc3C4=O)cc2)cc1C | 0.482
29 | Cc1cccc(Nc2cc(S(=O)(=O)O)c(N)c3c2C(=O)c2ccccc2C3=O)c1C | 2.63
30 | COc1ccc(Nc2cc(S(=O)(=O)O)c(N)c3c2C(=O)c2ccccc2C3=O)cc1OC | 4.98
31 | Cc1cc(Nc2cccc(F)c2)c2c(c1N)C(=O)c1ccccc1C2=O | > 30
32 | Nc1c(S(=O)(=O)O)cc(Nc2cccc(Cl)c2)c2c1C(=O)c1ccccc1C2=O | 2.34
33 | Nc1c(S(=O)(=O)O)cc(NCc2ccccc2)c2c1C(=O)c1ccccc1C2=O | 14.4
34 | Nc1c(S(=O)(=O)O)cc(Nc2ccc(C(=O)O)cc2)c2c1C(=O)c1ccccc1C2=O | 30
35 | COc1ccc(Nc2cc(S(=O)(=O)O)c(N)c3c2C(=O)c2ccccc2C3=O)cc1 | 2.59
36 | COc1ccccc1Nc1cc(S(=O)(=O)O)c(N)c2c1C(=O)c1ccccc1C2=O | 3.98
37 | Nc1c(S(=O)(=O)O)cc(Nc2ccc([N+](=O)[O-])cc2C(=O)O)c2c1C(=O)c1ccccc1C2=O | > 30
38 | Nc1c(S(=O)(=O)O)cc(NCCc2ccccc2)c2c1C(=O)c1ccccc1C2=O | 7.18
39 | Nc1c(S(=O)(=O)O)cc(Nc2ccc(Cc3ccccc3)cc2)c2c1C(=O)c1ccccc1C2=O | 3.45
40 | Nc1c(S(=O)(=O)O)cc(Nc2ccc(Cl)cc2C(=O)O)c2c1C(=O)c1ccccc1C2=O | > 100
41 | COc1cccc(Nc2cc(C)c(N)c3c2C(=O)c2ccccc2C3=O)c1 | > 30
42 | Nc1c(S(=O)(=O)O)cc(Nc2cccc(F)c2)c2c1C(=O)c1ccccc1C2=O | 1.39
43 | COc1cc(Nc2cc(S(=O)(=O)O)c(N)c3c2C(=O)c2ccccc2C3=O)ccc1C | 4.13
44 | COc1cccc(Nc2cc(S(=O)(=O)O)c(N)c3c2C(=O)c2ccccc2C3=O)c1 [listing 2 of 3 here] | > 10
45 | Nc1c(S(=O)(=O)O)cc(Nc2ccccc2)c2c1C(=O)c1ccccc1C2=O [ACID BLUE 25] | 1.97 to 3.1
46 | Nc1c(S(=O)(=O)O)cc(Nc2ccc(Oc3ccccc3)cc2)c2c1C(=O)c1ccccc1C2=O | 1.94

Row | SMILES | IC50 [µM]
47 | Cc1cc(Cl)ccc1Nc1cc(S(=O)(=O)O)c(N)c2c1C(=O)c1ccccc1C2=O | 2.2
48 | Cc1ccc(Nc2cc(S(=O)(=O)O)c(N)c3c2C(=O)c2ccccc2C3=O)c(C)c1 | 3.58
49 | Nc1c(S(=O)(=O)O)cc(Nc2ccc(F)cc2C(=O)O)c2c1C(=O)c1ccccc1C2=O [listing 2 of 3 here] | > 100
50 | Nc1c(S(=O)(=O)O)cc(Nc2cc(F)ccc2C(=O)O)c2c1C(=O)c1ccccc1C2=O | > 100
51 | COc1cc(Nc2cc(S(=O)(=O)O)c(N)c3c2C(=O)c2ccccc2C3=O)cc(OC)c1 | 9.25
52 | CCc1ccccc1Nc1cc(S(=O)(=O)O)c(N)c2c1C(=O)c1ccccc1C2=O | 3.53
53 | CCc1ccc(Nc2cc(S(=O)(=O)O)c(N)c3c2C(=O)c2ccccc2C3=O)cc1 | 3.21
54 | Cc1ccccc1Nc1cc(S(=O)(=O)O)c(N)c2c1C(=O)c1ccccc1C2=O | 3.49
55 | Cc1cc(C)cc(Nc2cc(S(=O)(=O)O)c(N)c3c2C(=O)c2ccccc2C3=O)c1 | 6.45
56 | Nc1c(S(=O)(=O)O)cc(Nc2ccc(O)cc2C(=O)O)c2c1C(=O)c1ccccc1C2=O | 21.1
57 | O=C1c2ccccc2C(=O)c2c(Nc3cccc(F)c3)cc(S(=O)(=O)O)cc21 | 30
58 | COc1cc(Nc2cc(S(=O)(=O)O)c(N)c3c2C(=O)c2ccccc2C3=O)ccc1Cl | 3.37
59 | CCCc1cccc(Nc2cc(S(=O)(=O)O)c(N)c3c2C(=O)c2ccccc2C3=O)c1 | 2.99
60 | Nc1c(S(=O)(=O)O)cc(Nc2ccc(Cl)cc2)c2c1C(=O)c1ccccc1C2=O | 3.03
61 | Nc1c(S(=O)(=O)O)cc(Nc2cc(F)cc(F)c2)c2c1C(=O)c1ccccc1C2=O | 12.5
62 | Nc1c(S(=O)(=O)O)cc(Nc2ccc(Oc3ccc(Cl)cc3)cc2)c2c1C(=O)c1ccccc1C2=O | 0.373
63 | Nc1c(S(=O)(=O)O)cc(Nc2cccc(Br)c2)c2c1C(=O)c1ccccc1C2=O | 6.96
64 | Nc1c(S(=O)(=O)O)cc(Nc2ccc(F)cc2C(=O)O)c2c1C(=O)c1ccccc1C2=O [listing 3 of 3 here] | > 100
65 | Nc1c(S(=O)(=O)O)cc(Nc2ccc(Nc3nc(Cl)nc(Nc4cccc(S(=O)(=O)O)c4)n3)c(S(=O)(=O)O)c2)c2c1C(=O)c1ccccc1C2=O [RB 2] | 1.14
66 | COc1cccc(Nc2cc(S(=O)(=O)O)c(N)c3c2C(=O)c2ccccc2C3=O)c1 [listing 3 of 3 here] | 1.7
67 | Cc1cc(Nc2cc(S(=O)(=O)O)c(N)c3c2C(=O)c2ccccc2C3=O)ccc1O | 0.746

Row | SMILES | IC50 [µM]
68 | Nc1c(S(=O)(=O)O)cc(Nc2ccc(Br)cc2C(=O)O)c2c1C(=O)c1ccccc1C2=O | > 100
69 | COc1cc(Nc2cc(S(=O)(=O)O)c(N)c3c2C(=O)c2ccccc2C3=O)ccc1F | 1.54
70 | Cc1cccc(Nc2cc(S(=O)(=O)O)c(N)c3c2C(=O)c2ccccc2C3=O)c1 | 2.22
71 | Nc1c(S(=O)(=O)O)cc(Nc2ccccc2C(=O)O)c2c1C(=O)c1ccccc1C2=O | 6.1
72 | CCc1cccc(Nc2cc(S(=O)(=O)O)c(N)c3c2C(=O)c2ccccc2C3=O)c1 | 1.51
73 | Nc1c(S(=O)(=O)O)cc(Nc2ccc(Nc3ccccc3)cc2)c2c1C(=O)c1ccccc1C2=O | 1.91
74 | Nc1c(S(=O)(=O)O)cc(Nc2cccc3ccccc23)c2c1C(=O)c1ccccc1C2=O | 7.42
75 | Nc1c(S(=O)(=O)O)cc(Nc2ccc(Nc3nc(Cl)nc(Nc4ccc(S(=O)(=O)O)cc4)n3)c(S(=O)(=O)O)c2)c2c1C(=O)c1ccccc1C2=O | 0.625
76 | Nc1c(S(=O)(=O)O)cc(Nc2cccc(C(=O)O)c2)c2c1C(=O)c1ccccc1C2=O | 23.4
77 | Cc1ccc(C)c(Nc2cc(S(=O)(=O)O)c(N)c3c2C(=O)c2ccccc2C3=O)c1 | 11.2
78 | Nc1c(S(=O)(=O)O)cc(Nc2ccc(Br)cc2)c2c1C(=O)c1ccccc1C2=O | 3.3
79 | Nc1c(S(=O)(=O)O)cc(Nc2ccc(Sc3ccccc3)cc2)c2c1C(=O)c1ccccc1C2=O | 1.18
80 | Nc1c(S(=O)(=O)O)cc(Nc2ccc(Oc3ccc(Br)cc3)cc2)c2c1C(=O)c1ccccc1C2=O | 1.76
81 | Nc1c(S(=O)(=O)O)cc(Nc2ccc(F)cc2)c2c1C(=O)c1ccccc1C2=O | 4.04
82 | Nc1c(S(=O)(=O)O)cc(Nc2ccc(Oc3ccc(F)cc3)cc2)c2c1C(=O)c1ccccc1C2=O | 1.69
83 | Cc1ccc(C)c(Sc2ccc(Nc3cc(S(=O)(=O)O)c(N)c4c3C(=O)c3ccccc3C4=O)cc2)c1 | 0.395
84 | Nc1c(S(=O)(=O)O)cc(Nc2ccccc2Cl)c2c1C(=O)c1ccccc1C2=O | 9.34
85 | Nc1c(S(=O)(=O)O)cc(Nc2cc(Cl)ccc2C(=O)O)c2c1C(=O)c1ccccc1C2=O | 2.76
86 | Cc1ccc(Nc2cc(S(=O)(=O)O)c(N)c3c2C(=O)c2ccccc2C3=O)cc1 | 2.82
